Assay results taken from ChEMBL document CHEMBL3526048, “In vitro metabolism of rivoglitazone, a novel peroxisome proliferator-activated receptor γ agonist, in rat, monkey, and human liver microsomes and freshly isolated hepatocytes” (Drug Metab Dispos, 2011).

Assays:
[1] = system: Liver microsome; experiment: Drug level in human liver microsomes treated with [14C]-rivoglitazone at 20 uM after 2 hrs by radio-HPLC/LC-MS/MS analysis in presence of NADPH-generating system and NADPH-generating system/SAM; assay type: ADME
Summary of the method: (§1)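 Pooled male liver microsomes (1 mg/ml protein; rat from 94 Sprague-Dawley, monkey from 8 cynomolgus, human from 23 donors) were incubated with [¹⁴C]rivoglitazone (20 μM). Buffer: 10 mM potassium phosphate (pH 7.4). Cofactors: NADPH-generating system (2 mM NADP⁺, 20 mM G6P, 2 U/ml G6PDH, 10 mM MgCl₂), with or without 2 mM SAM. Incubation 2 h at 37°C with shaking; controls lacked NADPH system and SAM alone. Acetonitrile stop, radio-HPLC plus LC-MS.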

[2] = Retention time of the compound by LC-MS/MS analysis; assay type: physicochemical
Summary of the method: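 LC-MS/MS used a YMC-Pack ODS-A column (1.5 × 150 mm, 5 μm) at 30°C, 0.1 ml/min. Mobile phase was water and acetonitrile, each with 0.01% TFA. Gradient: 12→60% B over 30 min, →90% B over 5 min, hold 5 min. Detection was UV 220 nm with positive ESI Q-TOF (capillary 3300 V, cone 45 V), collision energy 20 eV and xenon as collision gas.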

[3] = system: Hepatocyte (Macaca fascicularis); experiment: Drug level in monkey hepatocytes treated with [14C]-rivoglitazone at 30 uM after 3 hrs by radio-HPLC/LC-MS/MS analysis in presence of NADPH-generating system and NADPH-generating system/SAM; conditions: cynomolgus monkey
[4] = system: Hepatocyte; experiment: Drug level in human hepatocytes treated with [14C]-rivoglitazone at 30 uM after 3 hrs by radio-HPLC/LC-MS/MS analysis in presence of NADPH-generating system and NADPH-generating system/SAM; assay type: ADME, cell-based
[5] = Drug level in cynomolgus monkey liver microsomes treated with [14C]-rivoglitazone at 20 uM after 2 hrs by radio-HPLC/LC-MS/MS analysis in presence of NADPH-generating system and NADPH-generating system/SAM; assay type: ADME, Macaca fascicularis; summary of the method: as §1
[6] = target: Cytochrome P450 3A4 (Homo sapiens, UniProt P08684); experiment: Activity of human CYP3A4 expressed in microsomes isolated from baculovirus infected insect cell assessed as enzyme-mediated compound formation treated with [14C]-rivoglitazone at 20 uM after 2 hrs by radio-HPLC/LC-MS/MS analysis in presence of NADPH-generating system and NADPH-generating system/SAM; assay type: ADME
[7] = target: Cytochrome P450 2C19 (Homo sapiens, UniProt P33261); experiment: Activity of human CYP2C19 expressed in microsomes isolated from baculovirus infected insect cell assessed as enzyme-mediated compound formation treated with [14C]-rivoglitazone at 20 uM after 2 hrs by radio-HPLC/LC-MS/MS analysis in presence of NADPH-generating system and NADPH-generating system/SAM; assay type: ADME
Summary of the method: (§2)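 Baculovirus/insect-cell microsomes expressing single human CYPs, 1 mg/ml protein, with 50 mM potassium phosphate (pH 7.4) or 100 mM Tris-HCl (pH 7.5). NADPH-generating system: 2 mM NADP⁺, 20 mM glucose 6-phosphate, 2 units/ml G6PDH, 10 mM MgCl₂. [¹⁴C]rivoglitazone at 20 μM, 2 h at 37°C with shaking. Control used insect-cell control supersomes. Stopped with acetonitrile; supernatant concentrated under nitrogen; metabolites analysed by radio-HPLC, LC-MS and LC-MS/MS.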

[8] = target: Cytochrome P450 3A5 (Homo sapiens, UniProt P20815); experiment: Activity of human CYP3A5 expressed in microsomes isolated from baculovirus infected insect cell assessed as enzyme-mediated compound formation treated with [14C]-rivoglitazone at 20 uM after 2 hrs by radio-HPLC/LC-MS/MS analysis in presence of NADPH-generating system and NADPH-generating system/SAM; assay type: ADME
Summary of the method: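 cDNA-expressed human CYP3A5 in baculovirus-insect-cell microsomes (1 mg/ml protein) was incubated with [¹⁴C]rivoglitazone (20 μM) in 50 mM potassium phosphate (pH 7.4) or 100 mM Tris-HCl (pH 7.5). NADPH-generating system: 2 mM NADP⁺, 20 mM glucose 6-phosphate, 2 units/ml G6PDH, 10 mM MgCl₂. Incubation ran 2 h at 37°C with shaking; insect-cell control supersomes served as control. Acetonitrile stop, supernatant concentrated, then radio-HPLC, LC-MS and LC-MS/MS.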

[9] = system: Hepatocyte; experiment: Drug level in rat hepatocytes treated with [14C]-rivoglitazone at 30 uM after 3 hrs by radio-HPLC/LC-MS/MS analysis in presence of NADPH-generating system and NADPH-generating system/SAM; assay type: ADME, cell-based
[10] = target: T1, Cytochrome P450 1A2 (Homo sapiens, UniProt P05177); experiment: Activity of human CYP1A2 expressed in microsomes isolated from baculovirus infected insect cell assessed as enzyme-mediated compound formation treated with [14C]-rivoglitazone at 20 uM after 2 hrs by radio-HPLC/LC-MS/MS analysis in presence of NADPH-generating system and NADPH-generating system/SAM; assay type: ADME; summary of the method: as §2
T1 sequence (P05177 whole entry): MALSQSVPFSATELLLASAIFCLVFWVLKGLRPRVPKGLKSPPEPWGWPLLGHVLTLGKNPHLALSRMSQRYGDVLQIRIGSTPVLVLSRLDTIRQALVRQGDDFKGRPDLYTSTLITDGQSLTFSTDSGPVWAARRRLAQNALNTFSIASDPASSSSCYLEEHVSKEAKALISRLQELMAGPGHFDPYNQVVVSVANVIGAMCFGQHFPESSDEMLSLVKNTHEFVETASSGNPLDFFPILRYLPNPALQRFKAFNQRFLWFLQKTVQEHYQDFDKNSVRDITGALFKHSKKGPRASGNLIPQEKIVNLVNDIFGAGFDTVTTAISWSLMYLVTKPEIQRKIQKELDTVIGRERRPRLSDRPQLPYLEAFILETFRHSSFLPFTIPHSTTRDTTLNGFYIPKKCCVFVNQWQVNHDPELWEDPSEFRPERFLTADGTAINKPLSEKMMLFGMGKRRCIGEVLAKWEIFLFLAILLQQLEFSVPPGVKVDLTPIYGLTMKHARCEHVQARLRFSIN

[11] = system: Liver microsome; experiment: Drug level in Sprague-Dawley rat liver microsomes treated with [14C]-rivoglitazone at 20 uM after 2 hrs by radio-HPLC/LC-MS/MS analysis in presence of NADPH-generating system and NADPH-generating system/SAM; assay type: ADME; summary of the method: as §1
[12] = target: Cytochrome P450 2C9 (Homo sapiens, UniProt P11712); experiment: Activity of human CYP2C9 expressed in microsomes isolated from baculovirus infected insect cell assessed as enzyme-mediated compound formation treated with [14C]-rivoglitazone at 20 uM after 2 hrs by radio-HPLC/LC-MS/MS analysis in presence of NADPH-generating system and NADPH-generating system/SAM; assay type: ADME
[13] = target: Cytochrome P450 2D6 (Homo sapiens, UniProt P10635); experiment: Activity of human CYP2D6 expressed in microsomes isolated from baculovirus infected insect cell assessed as enzyme-mediated compound formation treated with [14C]-rivoglitazone at 20 uM after 2 hrs by radio-HPLC/LC-MS/MS analysis in presence of NADPH-generating system and NADPH-generating system/SAM; assay type: ADME
[14] = target: T2, Cytochrome P450 2C8 (Homo sapiens, UniProt P10632); experiment: Activity of human CYP2C8 expressed in microsomes isolated from baculovirus infected insect cell assessed as enzyme-mediated compound formation treated with [14C]-rivoglitazone at 20 uM after 2 hrs by radio-HPLC/LC-MS/MS analysis in presence of NADPH-generating system and NADPH-generating system/SAM; assay type: ADME; summary of the method: as §2
T2 sequence (P10632 whole entry): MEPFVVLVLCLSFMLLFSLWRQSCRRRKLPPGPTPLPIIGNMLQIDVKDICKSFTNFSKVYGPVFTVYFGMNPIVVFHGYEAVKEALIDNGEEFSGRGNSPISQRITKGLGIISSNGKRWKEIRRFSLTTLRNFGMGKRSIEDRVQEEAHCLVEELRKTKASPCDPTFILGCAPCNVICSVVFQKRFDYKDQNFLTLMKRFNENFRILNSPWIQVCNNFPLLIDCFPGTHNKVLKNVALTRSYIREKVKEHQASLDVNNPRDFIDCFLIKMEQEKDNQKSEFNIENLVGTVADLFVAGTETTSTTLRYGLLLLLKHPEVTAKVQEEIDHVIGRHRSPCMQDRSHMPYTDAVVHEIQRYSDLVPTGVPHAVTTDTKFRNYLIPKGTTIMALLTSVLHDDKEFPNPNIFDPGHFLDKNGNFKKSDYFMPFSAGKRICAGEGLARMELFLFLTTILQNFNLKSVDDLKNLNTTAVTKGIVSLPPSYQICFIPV

[15] = system: Hepatocyte; experiment: Drug level in human hepatocytes treated with [14C]-rivoglitazone at 30 uM after 3 hrs by radio-HPLC/LC-MS/MS analysis in presence of NADPH-generating system/SAM; assay type: ADME, cell-based
[16] = system: Liver microsome; experiment: Drug level in Sprague-Dawley rat liver microsomes treated with [14C]-rivoglitazone at 20 uM after 2 hrs by radio-HPLC/LC-MS/MS analysis in presence of NADPH-generating system/SAM; assay type: ADME; summary of the method: as §1
[17] = system: Liver microsome; experiment: Drug level in human liver microsomes treated with [14C]-rivoglitazone at 20 uM after 2 hrs by radio-HPLC/LC-MS/MS analysis in presence of NADPH-generating system/SAM; assay type: ADME; summary of the method: as §1
[18] = Drug level in cynomolgus monkey liver microsomes treated with [14C]-rivoglitazone at 20 uM after 2 hrs by radio-HPLC/LC-MS/MS analysis in presence of NADPH-generating system/SAM; assay type: ADME, Macaca fascicularis; summary of the method: as §1
[19] = system: Hepatocyte; experiment: Drug level in rat hepatocytes treated with [14C]-rivoglitazone at 30 uM after 3 hrs by radio-HPLC/LC-MS/MS analysis in presence of NADPH-generating system/SAM; assay type: ADME, cell-based
[20] = system: Hepatocyte; experiment: Drug level in human hepatocytes treated with [14C]-rivoglitazone at 30 uM after 3 hrs by radio-HPLC/LC-MS/MS analysis; assay type: ADME, cell-based
Summary of the method: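 Freshly isolated hepatocytes were suspended in HBSS at 2×10^6 viable cells/ml; trypan-blue viability was rat 88%, monkey 91 and 94%, human 66, 73 and 81%. Donors were rat (7 weeks, 170 g) and two male cynomolgus monkeys. Cells were incubated with [¹⁴C]rivoglitazone (30 μM) for 3 h at 37°C under 95% O₂/5% CO₂. Acetonitrile stop, sonication, samples pooled per species, supernatant analysed by radio-HPLC and LC-MS.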

Sequence of Cytochrome P450 3A4 (P08684 whole entry): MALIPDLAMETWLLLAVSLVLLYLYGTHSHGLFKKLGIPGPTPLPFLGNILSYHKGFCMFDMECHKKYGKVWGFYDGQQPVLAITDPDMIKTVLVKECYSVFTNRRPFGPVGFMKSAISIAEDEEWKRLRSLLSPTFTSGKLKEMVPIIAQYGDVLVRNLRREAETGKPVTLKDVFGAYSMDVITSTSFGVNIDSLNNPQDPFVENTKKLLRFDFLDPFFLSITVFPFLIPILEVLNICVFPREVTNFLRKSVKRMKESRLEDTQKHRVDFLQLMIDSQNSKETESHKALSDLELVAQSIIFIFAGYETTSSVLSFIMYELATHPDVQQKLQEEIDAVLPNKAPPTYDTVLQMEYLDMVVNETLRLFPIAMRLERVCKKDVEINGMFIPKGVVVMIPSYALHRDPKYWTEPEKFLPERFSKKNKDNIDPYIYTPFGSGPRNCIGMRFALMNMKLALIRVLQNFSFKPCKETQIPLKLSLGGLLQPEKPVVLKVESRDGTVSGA
Sequence of Cytochrome P450 3A5 (P20815 whole entry): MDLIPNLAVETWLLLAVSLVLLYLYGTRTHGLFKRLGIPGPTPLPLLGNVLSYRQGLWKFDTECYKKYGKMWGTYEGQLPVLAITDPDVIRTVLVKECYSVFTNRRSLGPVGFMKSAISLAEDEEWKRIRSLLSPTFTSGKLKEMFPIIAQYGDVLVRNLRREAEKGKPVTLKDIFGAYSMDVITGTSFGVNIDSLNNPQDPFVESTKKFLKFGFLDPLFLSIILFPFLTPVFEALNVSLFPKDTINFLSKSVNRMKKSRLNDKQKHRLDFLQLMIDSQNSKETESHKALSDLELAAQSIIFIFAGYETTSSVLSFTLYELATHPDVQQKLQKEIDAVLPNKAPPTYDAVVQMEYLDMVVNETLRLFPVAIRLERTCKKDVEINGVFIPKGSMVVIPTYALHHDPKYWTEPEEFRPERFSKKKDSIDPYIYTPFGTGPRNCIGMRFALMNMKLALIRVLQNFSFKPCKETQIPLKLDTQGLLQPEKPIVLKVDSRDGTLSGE
Sequence of Cytochrome P450 2D6 (P10635 whole entry): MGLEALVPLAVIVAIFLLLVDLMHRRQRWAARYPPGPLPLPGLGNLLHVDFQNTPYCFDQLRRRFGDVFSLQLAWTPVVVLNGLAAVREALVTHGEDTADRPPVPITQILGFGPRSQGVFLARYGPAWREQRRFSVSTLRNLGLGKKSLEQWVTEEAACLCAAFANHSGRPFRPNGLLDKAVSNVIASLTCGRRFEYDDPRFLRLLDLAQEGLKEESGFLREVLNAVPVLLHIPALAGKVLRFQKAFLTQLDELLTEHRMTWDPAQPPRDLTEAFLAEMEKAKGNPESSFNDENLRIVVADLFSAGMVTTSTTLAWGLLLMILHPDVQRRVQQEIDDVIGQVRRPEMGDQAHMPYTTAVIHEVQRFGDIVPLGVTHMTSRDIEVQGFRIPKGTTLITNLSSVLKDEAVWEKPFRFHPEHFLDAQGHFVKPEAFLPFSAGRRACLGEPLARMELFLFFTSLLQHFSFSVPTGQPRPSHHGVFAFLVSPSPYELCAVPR
Sequence of Cytochrome P450 2C9 (P11712 whole entry): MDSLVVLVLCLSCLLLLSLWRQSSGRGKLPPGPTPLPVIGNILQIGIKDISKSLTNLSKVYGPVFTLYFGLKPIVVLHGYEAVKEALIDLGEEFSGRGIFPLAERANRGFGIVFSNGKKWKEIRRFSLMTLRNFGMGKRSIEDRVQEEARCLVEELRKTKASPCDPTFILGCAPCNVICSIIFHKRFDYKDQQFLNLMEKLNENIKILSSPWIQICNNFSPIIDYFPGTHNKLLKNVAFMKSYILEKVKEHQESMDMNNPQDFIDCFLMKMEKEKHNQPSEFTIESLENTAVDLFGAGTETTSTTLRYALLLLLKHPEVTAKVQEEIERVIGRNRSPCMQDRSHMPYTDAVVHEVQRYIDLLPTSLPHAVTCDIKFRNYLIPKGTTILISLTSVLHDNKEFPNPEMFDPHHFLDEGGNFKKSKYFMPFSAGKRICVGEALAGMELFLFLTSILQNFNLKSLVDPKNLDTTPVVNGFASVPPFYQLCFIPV
Sequence of Cytochrome P450 2C19 (P33261 whole entry): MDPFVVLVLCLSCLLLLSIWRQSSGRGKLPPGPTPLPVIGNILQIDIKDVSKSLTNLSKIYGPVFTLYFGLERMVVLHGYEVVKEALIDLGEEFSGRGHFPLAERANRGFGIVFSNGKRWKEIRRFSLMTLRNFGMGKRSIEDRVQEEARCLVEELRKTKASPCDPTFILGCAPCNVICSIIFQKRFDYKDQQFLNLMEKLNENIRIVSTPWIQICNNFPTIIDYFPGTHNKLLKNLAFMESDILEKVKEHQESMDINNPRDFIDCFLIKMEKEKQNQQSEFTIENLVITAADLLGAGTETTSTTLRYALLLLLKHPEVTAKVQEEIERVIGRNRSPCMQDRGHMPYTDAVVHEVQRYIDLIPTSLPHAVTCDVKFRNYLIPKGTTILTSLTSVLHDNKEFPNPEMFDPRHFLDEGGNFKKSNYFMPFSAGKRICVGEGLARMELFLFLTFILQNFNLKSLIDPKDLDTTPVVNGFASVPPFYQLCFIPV

| Drug metabolism [1] | Retention_time [2] [min] | Drug metabolism [3] | Drug metabolism [4] | Drug metabolism [5] | Drug metabolism [6] | Drug metabolism [7] | Drug metabolism [8] | Drug metabolism [9] | Drug metabolism [10] | Drug metabolism [11] | Drug metabolism [12] | Drug metabolism [13] | Drug metabolism [14] | Drug metabolism [15] | Drug metabolism [16] | Drug metabolism [17] | Drug metabolism [18] | Drug metabolism [19] | Drug metabolism [20] | Structure (SMILES) |
| --- | --- | --- | --- | --- | --- | --- | --- | --- | --- | --- | --- | --- | --- | --- | --- | --- | --- | --- | --- | --- |
|  | 18.1 |  |  |  |  |  |  |  |  |  |  |  |  | metabolite_detected | metabolite_detected | metabolite_detected | metabolite_detected | metabolite_detected |  | COc1ccc2nc(COc3ccc(CC(C(N)=O)S(C)(=O)=O)cc3)n(C)c2c1 (centres undefined) |
| metabolite_detected | 16.3 |  |  | metabolite_detected | metabolite_detected | metabolite_detected | metabolite_detected |  | metabolite_detected | metabolite_detected | metabolite_detected | metabolite_detected | metabolite_detected |  |  |  |  |  |  | COc1ccc2nc(COc3ccc(CC(O)C(N)=O)cc3)n(C)c2c1 (centres undefined) |
| metabolite_detected | 20.2 |  |  | metabolite_detected | metabolite_detected | metabolite_detected | metabolite_detected |  | metabolite_detected | metabolite_detected | metabolite_detected | metabolite_detected | metabolite_detected |  |  |  |  |  |  | COc1ccc2nc(COc3ccc(CC(S)C(N)=O)cc3)n(C)c2c1 (centres undefined) |
|  | 16.1 |  |  |  |  |  |  |  |  |  |  |  |  | metabolite_detected | metabolite_detected | metabolite_detected | metabolite_detected | metabolite_detected |  | COc1ccc2nc(COc3ccc(CC(C(N)=O)[S+](C)[O-])cc3)n(C)c2c1 (centres undefined) |

The next lines start with the molecule.

| Structure (SMILES) | Drug metabolism [1] | Retention_time [2] [min] | Drug metabolism [3] | Drug metabolism [4] | Drug metabolism [5] | Drug metabolism [6] | Drug metabolism [7] | Drug metabolism [8] | Drug metabolism [9] | Drug metabolism [10] | Drug metabolism [11] | Drug metabolism [12] | Drug metabolism [13] | Drug metabolism [14] | Drug metabolism [15] | Drug metabolism [16] | Drug metabolism [17] | Drug metabolism [18] | Drug metabolism [19] | Drug metabolism [20] |
| --- | --- | --- | --- | --- | --- | --- | --- | --- | --- | --- | --- | --- | --- | --- | --- | --- | --- | --- | --- | --- |
| Cn1c(COc2ccc(CC3SC(=O)NC3=O)cc2)nc2ccc(O)cc21 (centres undefined) | metabolite_detected | 19.2 | metabolite_detected | metabolite_detected | metabolite_detected | metabolite_detected | metabolite_detected | metabolite_detected | metabolite_detected | metabolite_detected | metabolite_detected | metabolite_detected | metabolite_detected | metabolite_detected |  |  |  |  |  |  |
| COc1ccc2nc(COc3ccc(CC4(O)SC(=O)NC4=O)cc3)n(C)c2c1 (centres undefined) | metabolite_detected | 21.5 | metabolite_detected | metabolite_detected | metabolite_detected | metabolite_detected | metabolite_detected | metabolite_detected | metabolite_detected | metabolite_detected | metabolite_detected | metabolite_detected | metabolite_detected | metabolite_detected |  |  |  |  |  |  |
| COc1ccc2nc(COc3ccc(CC(SSCC(N)C(=O)O)C(=O)O)cc3)n(C)c2c1 (centres undefined) |  | 17.1 |  |  |  |  |  |  |  |  |  |  |  |  |  |  |  |  |  | metabolite_detected |
